One block for each molecule: values may come before it.
Legend:
[1] = Plasma exposure following oral administration in mice; assay type: in vivo, C57BL/6 mice
human PPARα (hPPARα) = target: T1, human PPARα (hPPARα) (Homo sapiens, UniProt Q07869); test: PPARα GAL-4 transactivation assay in HEK293T cells; assay type: cell-based
T1 sequence (Q07869 239-466 limits assumed): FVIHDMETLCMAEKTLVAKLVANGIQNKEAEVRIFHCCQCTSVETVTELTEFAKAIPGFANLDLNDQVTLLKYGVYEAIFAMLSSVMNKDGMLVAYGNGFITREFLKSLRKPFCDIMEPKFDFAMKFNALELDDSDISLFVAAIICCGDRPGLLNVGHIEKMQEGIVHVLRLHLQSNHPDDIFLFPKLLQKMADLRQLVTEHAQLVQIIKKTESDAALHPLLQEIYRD

PPRE = test: full length PPRE transactivation assay; assay type: cell-based; conditions: for EC50 PPRE: full length PPRE assay
PPARγ Gal-4 = target: T2, PPARγ Gal-4 (Homo sapiens, UniProt P37231); test: Gal4-PPARγ-LBD cell-based transactivation assay in HEK293T cells
T2 sequence (P37231 238-503 limits assumed): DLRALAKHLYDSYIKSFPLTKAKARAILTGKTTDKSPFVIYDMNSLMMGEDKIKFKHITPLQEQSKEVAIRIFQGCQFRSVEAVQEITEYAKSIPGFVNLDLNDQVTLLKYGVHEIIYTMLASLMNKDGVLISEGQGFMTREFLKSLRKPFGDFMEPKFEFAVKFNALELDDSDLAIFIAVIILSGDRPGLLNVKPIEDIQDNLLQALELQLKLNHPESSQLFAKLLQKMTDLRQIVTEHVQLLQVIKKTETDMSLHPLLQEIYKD

3T3-L1 cells = test: Differentiation of 3T3-L1 cells; assay type: cell-based, Mus musculus; conditions: for RNA-seq differential gene expression: 3T3-L1 cells, 6 days
Outline: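 Mouse 3T3-L1 embryo fibroblasts grown in DMEM with 10% heat-inactivated FBS, 2mM L-glutamine and 1% penicillin/streptomycin at 37 °C, 5% CO2. Test compound (1μM) added from the first day of differentiation; six days' incubation. Lipid droplets stained with Oil Red. Gene expression by qPCR: SYBR green, ΔΔ-Ct method normalised to Tbp. RNA-seq used stranded (dUTP) cDNA libraries. Mean ± SEM.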

His-PPARγ = target: T3, His-PPARγ (Homo sapiens, UniProt P37231); test: TR-FRET NR box peptide recruitment assay; assay type: biochemical; conditions: FITC-labeled peptides
T3 sequence (P37231 1-505): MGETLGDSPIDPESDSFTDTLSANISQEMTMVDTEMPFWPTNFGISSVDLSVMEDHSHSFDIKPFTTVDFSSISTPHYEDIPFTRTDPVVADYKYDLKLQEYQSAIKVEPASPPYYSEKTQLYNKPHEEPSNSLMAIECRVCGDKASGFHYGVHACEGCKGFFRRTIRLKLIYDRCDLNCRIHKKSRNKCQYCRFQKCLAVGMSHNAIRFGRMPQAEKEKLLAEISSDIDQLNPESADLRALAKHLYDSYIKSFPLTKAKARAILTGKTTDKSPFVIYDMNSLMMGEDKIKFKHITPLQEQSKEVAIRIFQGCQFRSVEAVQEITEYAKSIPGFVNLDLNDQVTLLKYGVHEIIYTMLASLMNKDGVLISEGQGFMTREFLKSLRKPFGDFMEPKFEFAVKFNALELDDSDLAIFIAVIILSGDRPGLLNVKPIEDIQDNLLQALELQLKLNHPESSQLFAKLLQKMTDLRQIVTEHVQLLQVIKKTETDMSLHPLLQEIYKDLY

hPPARδ = target: T4, hPPARδ (Homo sapiens, UniProt Q03181); test: hPPARδ-Gal4 transactivation assay; assay type: cell-based; conditions: Figure S1A
T4 sequence (Q03181 1-441): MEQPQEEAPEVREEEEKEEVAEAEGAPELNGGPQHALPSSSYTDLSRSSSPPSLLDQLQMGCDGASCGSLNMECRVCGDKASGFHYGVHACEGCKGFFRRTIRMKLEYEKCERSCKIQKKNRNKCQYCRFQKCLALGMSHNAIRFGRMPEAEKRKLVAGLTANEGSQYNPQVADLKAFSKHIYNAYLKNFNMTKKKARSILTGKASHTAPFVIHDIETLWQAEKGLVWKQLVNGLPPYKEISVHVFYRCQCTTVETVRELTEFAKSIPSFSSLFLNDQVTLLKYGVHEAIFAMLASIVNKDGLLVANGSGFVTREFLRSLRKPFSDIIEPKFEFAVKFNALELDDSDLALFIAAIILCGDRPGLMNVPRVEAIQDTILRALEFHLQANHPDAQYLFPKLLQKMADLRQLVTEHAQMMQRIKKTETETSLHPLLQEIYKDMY

[2] = target: T5, phosphorylation of PPARγ at S273 (pS273) (Homo sapiens, UniProt P37231); test: In vitro Cdk5 kinase assay, phosphorylation of PPARγ at S273; assay type: biochemical; conditions: vs DMSO only controls
T5 sequence (P37231 1-505): T3 sequence (P37231 1-505)
Outline: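 1 μg immuno-purified WT PPARγ substrate pre-incubated with test compound for 30 min. Active Cdk5/p35 kinase then added in 25 mM Tris-HCl pH 7.5, 5 mM β-glycerophosphate, 2 mM DTT, 0.1 mM Na3VO4, 10 mM MgCl2 and 20 μM ATP, for 15 min at 30 °C. After SDS–PAGE, phospho-Ser in the K/R-S-P-K/R motif was detected with an anti-CDK-substrate antibody.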

[3] = target: T5, phosphorylation of PPARγ at S273 (pS273); conditions: ref Choi et al., 2010; cited from earlier work
PPARγ LBD = target: T6, PPARγ LBD (human, UniProt P37231 231-505); test: cross-linking
T6 sequence (looked up): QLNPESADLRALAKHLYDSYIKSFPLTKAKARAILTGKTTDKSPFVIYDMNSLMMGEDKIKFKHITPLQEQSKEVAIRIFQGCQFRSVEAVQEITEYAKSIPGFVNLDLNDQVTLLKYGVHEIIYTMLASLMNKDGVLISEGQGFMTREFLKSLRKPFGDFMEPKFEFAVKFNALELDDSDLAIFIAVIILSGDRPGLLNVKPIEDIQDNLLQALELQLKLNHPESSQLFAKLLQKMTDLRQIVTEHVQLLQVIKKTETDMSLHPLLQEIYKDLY

Molecule: Cc1c(C)n(Cc2ccc(-c3ccccc3C(=O)O)cc2)c2ccc(C(=O)N[C@@H](C)c3ccc([N+](=O)[O-])cc3)cc12 [SR1664, reference compound]
plasma concentration ([1]; C57BL/6 mice, oral, 40mg.kg−1, two hours after dosing): less than 1 μM | EC50 (human PPARα (hPPARα); read-out: EC50 PPARα GAL-4): 8.6 µM | EC50 PPRE (PPRE): No activity

EC50 (PPARγ Gal-4; EC50 PPARγ Gal-4, HEK293T): 2.76 µM | Max.Stim. PPARγ Gal-4 (PPARγ Gal-4; HEK293T): 10% | concentration at 2 h ([1]; C57BL/6, mouse, plasma, po, 40 mg.kg−1): 70 µM | EC50 PPARα GAL-4 (human PPARα (hPPARα)): No activity | transcriptional agonism, hPPARα-Gal4 transactivation (human PPARα (hPPARα); Figure S1A): no transcriptional agonism | EC50 PPRE (PPRE): No activity | PPARγ interaction with coactivator NR box peptides p300 and SRC1–2 (His-PPARγ): no enhanced interaction | PPARγ interaction with corepressor peptides NCOR1–3 and SMRT-2 (His-PPARγ): increased | transcriptional agonism, hPPARδ-Gal4 transactivation (hPPARδ): no transcriptional agonism | % inhibition p273-PPARγ ([2]; 20μM, 20 µM): 77% | inhibition at 2 µM ([2]; read-out: % inhibition p273-PPARγ, 2μM): 25%
Molecule: Cc1c(C)n(Cc2ccc(C(C)(C)C(=O)O)cc2)c2ccc(C(=O)N[C@@H](C)c3cccc(C4CC4)c3)cc12 [SR11023, (S)-2-(4-((5-((1-(3-cyclopropylphenyl)ethyl)carbamoyl)-2,3-dimethyl-1H-indol-1-yl)methyl)phenyl)-2-methylpropanoic acid]
shift of the dose response curve for rosiglitazone in the GAL4-PPARG assay (PPARγ Gal-4; data not shown): significantly right-shift the dose response curve for rosiglitazone | RNA-seq differential gene expression (3T3-L1 cells): very modest regulation of only a small subset of PPARγ controlled genes | adipogenic activity (lipid formation, aP2 and cd36 expression) (3T3-L1 cells; differentiated 3T3-L1 cells, 1μM, six days): minimal adipogenic activity

EC50 (PPRE; read-out: EC50 PPRE): 0.01 µM
Molecule: CN(CCOc1ccc(CC2SC(=O)NC2=O)cc1)c1ccccn1 (centres unmarked) [Rosiglitazone, reference compound]
RNA-seq differential gene expression (3T3-L1 cells): robust activation of a large gene set containing many known PPARγ target genes

PPARγ interaction with coactivator NR box peptides p300 and SRC1–2 (His-PPARγ): enhanced the association | PPARγ interaction with corepressor peptides NCOR1–3 and SMRT-2 (His-PPARγ): facilitated dissociation
Molecule: MRL24
inhibition of p273-PPARγ compared with Rosi [3]: More potent than Rosi to inhibit p273 ([Choi et al., 2010])

binding result (PPARγ LBD): binds
Molecule: LTERHKILHRLLQEGSPSD [SRC1–2 NR box peptide]

Reference: paper PMC6221991 (Structure (London, England : 1993), 2018)
